Reference: PubChem BioAssay AID1229 (Sanford-Burnham Center for Chemical Genomics, 2008)
Screen size: about 190,000 compounds; about 10 (0.005%) were called active. Many of the other results were omitted from the sample, so actives are more common in it than they were. Values without a mark were called inactive.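 Rule for the calls: active = diaphorase activity raised at least twofold by the compound at 20 µM; inactive = activation factor below 2.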

test: compounds boosting diaphorase resazurin reduction – biochemical, uHTS, resorufin fluorescence, counter-screen for diaphorase-coupled primary assays, primary screen (AID 1229); settings: Diaphorase/resazurin coupled assay, 16 min, at 20 µM, hits give high values, 1 = vehicle wells, 0 = NADH-free wells
Outline: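 Material: Clostridium kluyveri diaphorase, purified enzyme; Quantity: enzyme 0.07 U/mL final; Medium: HEPES pH 7.4 buffer with MgCl2 and Tween 20; Dosing: single compound dose of 20 µM, 1% DMSO final; Schedule: 16 min reaction at room temperature; Measured by: red resorufin fluorescence at 544/590 nm excitation/emission.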

| SMILES | activation factor |
| --- | --- |
| CN(Cc1ccc2nsnc2c1)Cc1nc(Cc2cccc(F)c2)no1 | 0.8 |
| C=C(C)c1cccc(C(C)(C)NC(=O)NC2CCCC2)c1 | 0.9 |
| Cc1cc(C)n(Cc2cnc(N3CCOCC3)s2)n1 | 1 |
| Cc1ccc2c(c1)C(c1ccccc1)N(C(=O)c1ccc(S(=O)(=O)N3CCOCC3)cc1)CC(=O)N2 (stereo not drawn) | 1 |
| Cc1ccc(NC(=O)NNC(=O)c2sccc2-n2cccc2)cc1 | 1 |
| O=C(CCc1n[nH]c(=O)[nH]c1=O)N/N=C/c1ccc(Br)o1 | 1 |
| CCOC(=O)C(C)Sc1nnc(CSc2nc3nc(C)cc(C)n3n2)o1 (stereo not drawn) | 1 |
| CC(C)=CCCC1(C)C=Cc2c(ccc3c2[nH]c2cc(O)c(C)cc23)O1 (stereo not drawn) | 0.8 |
| CCCn1c(=O)c2c(C(F)(F)F)cc(-c3cccs3)nc2n(CCC)c1=O | 1 |
| O=C(CCC(=O)NNc1nc2ccccc2c2nc(-c3ccccc3)nn12)NCCCN1CCCC1=O | 0.8 |
| COc1ccccc1C(=O)Nc1ccc(OCc2nnc3c4ccccc4c(C)nn23)cc1 | 0.8 |
| O=C(COc1cccc(F)c1)Oc1ccc(C(=O)c2ccccc2)cc1 | 0.9 |
| CCOc1ccc(N2C(=O)CN(c3cccc4ccccc34)C2=S)cc1 | 1 |
| COc1cc(C(=S)NCc2ccccc2)cc(Br)c1O | 1 |
| CC(=O)Nc1ccc(S(=O)(=O)Nc2nccc(/C=C/c3ccccc3F)n2)cc1 | 0.8 |
| COc1cccc(-n2c(=S)[nH]c3c(oc4ccccc43)c2=O)c1 | 0.3 |
| O=c1[nH]c2cccnc2n(CCNc2ncc(C(F)(F)F)cc2Cl)c1=O | 0.8 |
| COC(=O)N/N=C/c1ccc(-c2ccc(Cl)c(Cl)c2)o1 | 0.9 |
| CCOC(=O)C1CCN(C(=O)c2ccccc2N(C)S(=O)(=O)c2ccccc2)CC1 | 1 |
| CC(C)(C)OC(=O)N/N=C/c1cn(-c2ccccc2)nc1-c1cccnc1 | 1 |
| CCn1cc(-c2cc(C(=O)O)on2)c(C)n1 | 0.9 |

| SMILES | activation factor |
| --- | --- |
| CCCCC(=O)Nc1ccc(C(=O)Nc2cc(C(F)(F)F)ccc2Cl)cc1 | 1 |
| CCSc1nc(C)c(CCOc2cccc(C)c2)c(=O)[nH]1 | 1 |
| Cn1cnnc1Sc1ccc(CN2CCN(C3CCCC3)C(CCO)C2)o1 (stereo not drawn) | 1 |
| NC1=NC(=O)C(Cc2cccc(Cl)c2Cl)S1 (stereo not drawn) | 1 |
| O=C1NCC(=O)N(Cc2ccccc2)/C1=C/c1ccccc1 | 1 |
| COc1ccc(C)cc1NC(=S)Nc1ccccc1SC | 1 |
| Cc1cccc(C)c1NC(=O)CNC(=O)Cc1ccc(Br)cc1 | 0.9 |
| CCO[C@H]1OC(C(=O)NCc2ccccc2)=C[C@@H](c2coc3ccccc3c2=O)[C@@H]1CCCO | 0.8 |
| CCOC(=O)C/C(C)=N\Nc1ccc([N+](=O)[O-])cc1[N+](=O)[O-] | 0.9 |
| O=S(=O)(Nc1cc(S(=O)(=O)N2CCOCC2)ccc1N1CCCC1)c1cccs1 | 0.9 |
| Cn1c(SCC(=O)Nc2ccc(Br)cc2F)nnc1-c1ccco1 | 0.9 |
| CSc1cc(C)[nH]c(=O)n1 | 0.9 |
| COc1ccc(CCNC(=O)CSc2nc3[nH]ncc3c(=O)n2-c2cccc(C(F)(F)F)c2)cc1OC | 0.9 |
| COc1ccc(CNC(=O)CN2CCC(n3nnc4cc(F)ccc43)CC2)cc1 | 0.8 |
| CCOc1ccc(NS(=O)(=O)c2cc(C)c(C)cc2C)cc1 | 0.8 |
| COc1cccc(CNC(=O)c2n[nH]c3ccccc23)c1 | 1 |
| COC(=O)C1=NNC2(c3ccc(C)cc3)C(=O)N(c3cccc(C)c3C)C(=O)C12 (stereo not drawn) | 0.9 |
| Cc1ccc(NC2=C(Cl)C(=O)OC2OC(=O)c2ccccc2C)cc1 (stereo not drawn) | 0.9 |
| Cc1cc(F)ccc1S(=O)(=O)Nc1ncnc2scc(-c3ccc(F)cc3)c12 | 0.8 |
| CC(C)(C)CC(C)(C)NCC(O)COCCOc1ccc(Br)cc1 (stereo not drawn) | 0.9 |
| CC1CN(S(=O)(=O)c2ccc(C(=O)NN3CCN(C)CC3)cc2)CC(C)O1 (stereo not drawn) | 0.9 |

| SMILES | activation factor |
| --- | --- |
| O=C(/C=C/c1ccc2c(c1)OCO2)NCc1cn2cc(Cl)ccc2n1 | 1.1 |
| C=CCn1c(COc2ccc(F)cc2)nnc1SCC(=O)Nc1cccc(S(N)(=O)=O)c1 | 1.1 |
| O=C(NCCCn1ccnc1)c1cc(-c2ccccc2)on1 | 1 |
| Cc1ccc(NC(=O)OCCNC(=O)c2ccncc2)cc1 | 1 |
| COc1ccc(Br)cc1/C=N/Nc1ccc(Cl)c(C(=O)O)c1 | 0.9 |
| Cc1ccc(N(Cc2cc3ccccc3[nH]c2=O)C(=O)c2cccs2)cc1 | 0.9 |
| COCC1CCCN(Cc2cn[nH]c2-c2cc3ccccc3o2)C1 (stereo not drawn) | 0.9 |
| CCOC(=O)C(CC)/C(C)=N\NC(=O)c1cccc(C)c1 (stereo not drawn) | 0.9 |
| COc1ccc(N2CCN(C(=O)/C(C#N)=C/c3ccccc3)CC2)cc1 | 1 |
| O=C(c1ccc2c(c1)N(Cc1ccc(F)cc1)C(=O)c1ccccc1S2(=O)=O)N1CCN(c2ccccn2)CC1 | 0.8 |
| NS(=O)(=O)c1ccc(NC(=S)NNC(=O)c2cccs2)cc1 | 0.8 |
| COc1ccc(/C=C/C(=O)c2ccc(NS(=O)(=O)c3ccc(C)cc3)cc2)cc1O | 0.7 |
| CCCCn1nc(C(=O)Nc2ccc(S(=O)(=O)Nc3ncccn3)cc2)c2ccccc2c1=O | 0.9 |
| C/C(=N\NS(=O)(=O)c1ccc(Cl)cc1)c1ccc(NC(=O)c2ccco2)cc1 | 0.8 |
| Cc1ccccc1CN1C[C@@H]2C[C@@H](c3ccc4nsnc4c3)N3CCC[C@@]23C1=O | 0.8 |
| CCN(CC(=O)NCCc1ccccc1)S(=O)(=O)c1ccccc1 | 1 |
| C/C(Cn1nnc2ccccc21)=N\OC(=O)c1cc(F)c(F)cc1Cl | 0.9 |
| O=C(NC1CCCC1)C(c1ccc(N2CCOCC2)cc1)N(C(=O)c1ccco1)c1ccccc1F (stereo not drawn) | 0.9 |
| C/C(=N\NC(=O)CNC(=O)C(c1ccccc1)c1ccccc1)c1ccc(C)cc1 | 0.9 |
| O=C1c2ccccc2C(=O)N1CCC(O)C[N+](=O)[O-] (stereo not drawn) | 1 |
| O=[N+]([O-])c1ccccc1SNc1ccccn1 | 0.8 |
